For data set [1], the system named is Plasmodium falciparum. In words: Antimalarial activity against Plasmodium falciparum K1 infected in human RBC after 72 hrs by hypoxanthine incorporation assay in presence of serum albumin. The format is functional, organism-based. The note with it: for IC50: K1, 72 h. A digest of the protocol:
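Mixture of drug, human red blood cells and P. falciparum incubated 3 days (72 h) with serum albumin present; growth read as hypoxanthine incorporation.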

The next data set deals with Cytochrome P450 3A4 (Homo sapiens, UniProt P08684). Nature of the data set: Inhibition of human recombinant CYP3A4 expressed in baculovirus-infected insect cells preincubated for 15 mins followed by substrate addition measured after 30 mins by luminescence assay. The format is ADME. The note with it: recombinant enzyme, 0.5 h.
A further data set addresses Cytochrome P450 2D6 (Homo sapiens, UniProt P10635). In words: Inhibition of human recombinant CYP2D6 expressed in baculovirus-infected insect cells preincubated for 15 mins followed by substrate addition measured after 30 mins by luminescence assay. The format is ADME. The note with it: recombinant enzyme, 0.5 h.
For data set [2], the target named is Voltage-gated inwardly rectifying potassium channel KCNH2 (Homo sapiens, UniProt Q12809). In words: Inhibition of human ERG expressed in CHO cells. The format is cell-based.
Another data set deals with T1, Cytochrome P450 2C8 (Homo sapiens, UniProt P10632).
T1 sequence (P10632 whole entry): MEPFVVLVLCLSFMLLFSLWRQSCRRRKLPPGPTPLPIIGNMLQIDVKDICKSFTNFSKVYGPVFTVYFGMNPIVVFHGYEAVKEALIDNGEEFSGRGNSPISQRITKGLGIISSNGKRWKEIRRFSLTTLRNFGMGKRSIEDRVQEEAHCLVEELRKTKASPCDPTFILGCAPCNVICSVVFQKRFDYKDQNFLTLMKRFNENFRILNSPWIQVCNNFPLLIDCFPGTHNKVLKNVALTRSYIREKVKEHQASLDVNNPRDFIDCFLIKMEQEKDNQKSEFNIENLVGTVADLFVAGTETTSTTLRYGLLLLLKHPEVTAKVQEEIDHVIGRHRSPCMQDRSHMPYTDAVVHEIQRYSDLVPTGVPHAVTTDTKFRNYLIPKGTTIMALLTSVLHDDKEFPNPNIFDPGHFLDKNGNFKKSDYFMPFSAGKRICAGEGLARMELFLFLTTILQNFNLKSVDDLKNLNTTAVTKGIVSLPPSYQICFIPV
In words: Inhibition of human recombinant CYP2C8 expressed in baculovirus-infected insect cells preincubated for 15 mins followed by substrate addition measured after 30 mins by luminescence assay. The format is ADME. The settings on record: recombinant enzyme, 0.5 h.

For a further data set, the target named is T2, Cytochrome P450 1A2 (Homo sapiens, UniProt P05177).
T2 sequence (P05177 whole entry): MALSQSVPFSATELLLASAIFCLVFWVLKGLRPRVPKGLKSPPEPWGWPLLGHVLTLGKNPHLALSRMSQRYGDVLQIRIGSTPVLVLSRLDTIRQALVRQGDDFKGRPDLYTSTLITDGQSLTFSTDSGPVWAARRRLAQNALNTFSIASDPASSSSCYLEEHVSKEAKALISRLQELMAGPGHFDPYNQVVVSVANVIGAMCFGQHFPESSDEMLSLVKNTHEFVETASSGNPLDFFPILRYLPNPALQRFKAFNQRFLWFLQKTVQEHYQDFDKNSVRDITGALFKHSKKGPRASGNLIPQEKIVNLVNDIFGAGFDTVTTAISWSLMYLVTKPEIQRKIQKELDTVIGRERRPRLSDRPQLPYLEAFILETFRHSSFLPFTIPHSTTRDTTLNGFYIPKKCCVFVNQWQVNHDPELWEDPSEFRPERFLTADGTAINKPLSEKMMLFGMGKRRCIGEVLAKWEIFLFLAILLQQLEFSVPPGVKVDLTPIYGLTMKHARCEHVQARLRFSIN
In words: Inhibition of human recombinant CYP1A2 expressed in baculovirus-infected insect cells preincubated for 15 mins followed by substrate addition measured after 30 mins by luminescence assay. The format is ADME. The settings on record: recombinant enzyme, 0.5 h.

A further data set addresses Cytochrome P450 2C9 (Homo sapiens, UniProt P11712). Nature of the data set: Inhibition of human recombinant CYP2C9 expressed in baculovirus-infected insect cells preincubated for 15 mins followed by substrate addition measured after 30 mins by luminescence assay. The note with it: recombinant enzyme, 0.5 h. The format is ADME.
The next data set concerns the target T3, Cytochrome P450 2B6 (Homo sapiens, UniProt P20813).
T3 sequence (P20813 whole entry): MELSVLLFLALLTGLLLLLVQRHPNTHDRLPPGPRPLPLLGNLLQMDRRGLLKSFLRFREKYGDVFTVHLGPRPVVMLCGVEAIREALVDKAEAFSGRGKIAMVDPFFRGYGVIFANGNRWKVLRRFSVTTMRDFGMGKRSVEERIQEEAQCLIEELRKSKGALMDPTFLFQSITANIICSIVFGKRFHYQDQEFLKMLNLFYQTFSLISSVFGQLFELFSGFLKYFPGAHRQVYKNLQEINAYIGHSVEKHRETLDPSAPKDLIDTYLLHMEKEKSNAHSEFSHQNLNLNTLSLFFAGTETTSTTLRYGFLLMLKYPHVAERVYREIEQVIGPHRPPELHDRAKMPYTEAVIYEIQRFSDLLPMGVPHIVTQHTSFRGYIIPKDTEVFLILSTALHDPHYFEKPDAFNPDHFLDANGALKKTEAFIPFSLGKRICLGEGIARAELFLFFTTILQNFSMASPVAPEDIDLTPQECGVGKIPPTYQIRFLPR
Nature of the data set: Inhibition of human recombinant CYP2B6 expressed in baculovirus-infected insect cells preincubated for 15 mins followed by substrate addition measured after 30 mins by luminescence assay. The format is ADME. The settings on record: recombinant enzyme, 0.5 h.

Another data set addresses Cytochrome P450 2C19 (Homo sapiens, UniProt P33261). Nature of the data set: Inhibition of human recombinant CYP2C19 expressed in baculovirus-infected insect cells preincubated for 15 mins followed by substrate addition measured after 30 mins by luminescence assay. The format is ADME. The settings on record: recombinant enzyme, 0.5 h.
Data set [3] concerns Plasmodium falciparum. In words: Antimalarial activity against chloroquine-resistant Plasmodium falciparum K1 infected in human RBC. The format is functional, organism-based. In a few lines: (§1)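 P. falciparum cultured with test drug in human red blood cells for 3 days. Growth read out as hypoxanthine incorporation.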
In data set [4] the test system is Plasmodium berghei. In words: Antimalarial activity against Plasmodium berghei ANKA expressing GFP infected in NMRI mouse assessed as reduction in parasitemia at 100 mg/kg/day, po qd for 4 days measured at 24 hrs after last dose relative to control. The format is functional. Also noted: scale not given: the % may be the effect or the level left. A digest of the protocol: (§2)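 P. berghei-infected mice dosed orally once daily on days 0–3, first dose 4 h postinfection, at 3, 10, 30 and 100 mg/kg/day. Red blood cell parasitemia and plasma exposure measured on day 4, 24 h after last dose; ED50 derived from dose-response; survival then monitored for 26 further days as mean survival days.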

The test system of data set [5] is Plasmodium berghei. Nature of the data set: Antimalarial activity against Plasmodium berghei ANKA expressing GFP infected in NMRI mouse assessed as mean survival days at 100 mg/kg/day, po qd for 4 days measured at 24 hrs after last dose. The format is functional. A digest of the protocol: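 P. berghei-infected mice dosed orally once daily on days 0–3, starting 4 h postinfection, in groups of 3, 10, 30 and 100 mg/kg/day. Red blood cell parasitemia and plasma exposure measured on day 4, 24 h after the last dose. Mean survival days then monitored over 26 further days.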

For data set [6], the system named is Plasmodium falciparum. Nature of the data set: Antimalarial activity against drug-sensitive Plasmodium falciparum NF54. The format is functional, organism-based.
The nature of data set [7]: Terminal half life in NMRI mouse at 5 mg/kg, po by LC-MS/MS analysis. The format is ADME, organism-based. Also noted: dose 5 mg/kg, route oral. The note with it: in vivo, read-out: beta t1/2 (converted).
Data set [8] relates to Plasmodium falciparum. In words: Antimalarial activity against chloroquine, pyrimethamine, quinine-resistant Plasmodium falciparum V1S. The format is functional. The settings on record: VS/1.
Data set [9] relates to Plasmodium falciparum. Nature of the data set: Antimalarial activity against chloroquine and pyrimethamine-resistant Plasmodium falciparum K1. The format is functional, organism-based. A digest of the protocol: as §1
Data set [10] deals with Plasmodium falciparum. In words: Antimalarial activity against mefloquine-resistant Plasmodium falciparum TM91C235. The format is functional, organism-based.
Data set [11] concerns Plasmodium berghei. In words: Antimalarial activity against Plasmodium berghei ANKA expressing GFP infected in po dosed NMRI mouse assessed as reduction in parasitemia administered qd for 4 days measured at 24 hrs after last dose. The format is functional. A digest of the protocol: as §2
For data set [12], the system named is Plasmodium falciparum. In words: Antimalarial activity against chloroquine, pyrimethamine, cycloguanil-resistant Plasmodium falciparum 7G8. The format is functional, organism-based.
Data set [13] has as its system Plasmodium falciparum. In words: Antimalarial activity against chloroquine, pyrimethamine, sulfadoxine and quinine-resistant Plasmodium falciparum W2. The format is functional, organism-based.
A short description of data set [14]: AUC in NMRI mouse at 1 mg/kg, iv and 5 mg/kg, po by LC-MS/MS analysis. The settings on record: plasma. The format is ADME, organism-based.
Data set [15] is described as follows: Cmax in NMRI mouse at 1 mg/kg, iv and 5 mg/kg, po by LC-MS/MS analysis. The format is ADME, organism-based. The note with it: in vivo.
Data set [16] can be described thus: Oral bioavailability in NMRI mouse at 5 mg/kg by LC-MS/MS analysis. The format is ADME, organism-based. The settings on record: in vivo.
Data set [17] is described as follows: Volume of distribution at steady state in NMRI mouse at 1 mg/kg, iv by LC-MS/MS analysis. The format is ADME, organism-based. Further details: dose 1 mg/kg, route intravenous. The note with it: in vivo, read-out: Vdss.
Data set [18] has as its system Plasmodium falciparum. Nature of the data set: Antimalarial activity against chloroquine, pyrimethamine, sulfadoxine, quinine and mefloquine-sensitive Plasmodium falciparum D6. The format is functional, organism-based.

The source of these data is ChEMBL document CHEMBL3098117, “Identification and optimization of an aminoalcohol-carbazole series with antimalarial properties” (ACS Med Chem Lett, 2013).

Calls of active or inactive are those of the source. No cut-off for these calls is given here.

Sequence of Cytochrome P450 2D6 (P10635 whole entry): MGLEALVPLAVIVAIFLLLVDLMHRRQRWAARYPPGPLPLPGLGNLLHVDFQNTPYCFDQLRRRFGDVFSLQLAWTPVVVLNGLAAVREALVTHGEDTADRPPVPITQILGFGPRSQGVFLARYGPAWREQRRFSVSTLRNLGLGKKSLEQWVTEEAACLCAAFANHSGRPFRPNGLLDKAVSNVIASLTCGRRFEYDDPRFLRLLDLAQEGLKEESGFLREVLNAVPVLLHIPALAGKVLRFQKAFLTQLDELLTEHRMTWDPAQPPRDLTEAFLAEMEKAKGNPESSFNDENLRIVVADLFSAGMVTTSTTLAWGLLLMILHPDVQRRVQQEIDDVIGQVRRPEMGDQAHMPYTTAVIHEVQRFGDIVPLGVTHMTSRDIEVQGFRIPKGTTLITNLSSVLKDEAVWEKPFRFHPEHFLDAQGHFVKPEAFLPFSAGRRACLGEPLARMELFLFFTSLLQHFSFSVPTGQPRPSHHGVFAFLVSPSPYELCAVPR
Sequence of Cytochrome P450 2C19 (P33261 whole entry): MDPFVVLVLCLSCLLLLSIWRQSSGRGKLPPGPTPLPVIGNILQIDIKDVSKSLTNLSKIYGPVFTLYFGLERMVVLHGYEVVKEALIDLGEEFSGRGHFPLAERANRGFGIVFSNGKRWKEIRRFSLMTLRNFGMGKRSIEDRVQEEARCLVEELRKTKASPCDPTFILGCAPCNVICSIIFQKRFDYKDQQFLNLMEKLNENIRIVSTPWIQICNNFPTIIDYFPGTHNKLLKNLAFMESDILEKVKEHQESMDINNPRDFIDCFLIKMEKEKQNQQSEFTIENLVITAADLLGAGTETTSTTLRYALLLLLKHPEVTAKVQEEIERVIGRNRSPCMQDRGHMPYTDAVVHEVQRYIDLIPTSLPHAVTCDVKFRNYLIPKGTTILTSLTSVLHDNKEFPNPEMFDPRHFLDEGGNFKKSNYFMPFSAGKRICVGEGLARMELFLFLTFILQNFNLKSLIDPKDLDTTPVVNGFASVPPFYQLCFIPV
Sequence of Cytochrome P450 2C9 (P11712 whole entry): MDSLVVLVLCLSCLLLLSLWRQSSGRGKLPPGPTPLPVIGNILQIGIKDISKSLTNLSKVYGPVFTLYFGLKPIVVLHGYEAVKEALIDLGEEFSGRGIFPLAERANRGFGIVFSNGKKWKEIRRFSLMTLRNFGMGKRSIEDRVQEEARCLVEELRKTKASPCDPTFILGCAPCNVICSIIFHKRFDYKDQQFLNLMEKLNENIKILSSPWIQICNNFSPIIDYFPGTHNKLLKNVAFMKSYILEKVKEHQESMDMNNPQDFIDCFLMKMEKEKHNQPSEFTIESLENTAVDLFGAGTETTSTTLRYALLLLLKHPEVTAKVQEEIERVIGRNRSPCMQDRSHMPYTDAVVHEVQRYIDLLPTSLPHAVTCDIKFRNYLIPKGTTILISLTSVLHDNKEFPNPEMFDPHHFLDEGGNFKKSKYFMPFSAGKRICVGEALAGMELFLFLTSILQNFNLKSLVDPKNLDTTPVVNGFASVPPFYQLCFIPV
Sequence of Voltage-gated inwardly rectifying potassium channel KCNH2 (Q12809 whole entry): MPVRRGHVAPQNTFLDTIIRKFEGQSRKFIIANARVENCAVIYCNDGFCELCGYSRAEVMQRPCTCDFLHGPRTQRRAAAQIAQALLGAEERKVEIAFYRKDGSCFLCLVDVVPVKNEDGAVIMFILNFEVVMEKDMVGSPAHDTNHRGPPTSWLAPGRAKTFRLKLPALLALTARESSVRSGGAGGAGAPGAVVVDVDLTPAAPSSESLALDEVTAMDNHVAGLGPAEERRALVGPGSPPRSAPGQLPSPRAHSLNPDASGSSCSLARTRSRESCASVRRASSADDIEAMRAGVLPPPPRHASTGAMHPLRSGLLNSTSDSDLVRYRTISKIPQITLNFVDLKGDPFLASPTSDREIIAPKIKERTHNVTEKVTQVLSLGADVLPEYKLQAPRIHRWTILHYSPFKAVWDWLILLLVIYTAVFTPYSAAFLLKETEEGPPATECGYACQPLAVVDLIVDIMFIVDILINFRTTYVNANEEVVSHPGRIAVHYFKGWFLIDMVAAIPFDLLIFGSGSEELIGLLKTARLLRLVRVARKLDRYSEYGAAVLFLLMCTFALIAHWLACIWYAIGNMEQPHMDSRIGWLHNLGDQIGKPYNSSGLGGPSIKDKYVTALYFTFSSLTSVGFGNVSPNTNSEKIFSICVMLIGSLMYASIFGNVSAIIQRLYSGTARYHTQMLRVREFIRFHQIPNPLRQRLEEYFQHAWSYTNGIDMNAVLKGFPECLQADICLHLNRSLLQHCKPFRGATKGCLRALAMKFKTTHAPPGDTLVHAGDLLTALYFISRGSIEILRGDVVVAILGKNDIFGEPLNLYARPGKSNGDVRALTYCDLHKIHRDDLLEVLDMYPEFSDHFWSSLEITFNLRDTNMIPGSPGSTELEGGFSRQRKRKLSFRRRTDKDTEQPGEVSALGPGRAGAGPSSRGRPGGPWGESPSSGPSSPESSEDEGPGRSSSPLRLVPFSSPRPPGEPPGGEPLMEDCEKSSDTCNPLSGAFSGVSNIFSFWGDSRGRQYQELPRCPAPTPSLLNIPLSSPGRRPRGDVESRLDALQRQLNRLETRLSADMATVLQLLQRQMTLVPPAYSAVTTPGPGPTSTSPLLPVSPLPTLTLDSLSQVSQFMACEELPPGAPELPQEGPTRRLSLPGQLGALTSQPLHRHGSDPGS
Sequence of Cytochrome P450 3A4 (P08684 whole entry): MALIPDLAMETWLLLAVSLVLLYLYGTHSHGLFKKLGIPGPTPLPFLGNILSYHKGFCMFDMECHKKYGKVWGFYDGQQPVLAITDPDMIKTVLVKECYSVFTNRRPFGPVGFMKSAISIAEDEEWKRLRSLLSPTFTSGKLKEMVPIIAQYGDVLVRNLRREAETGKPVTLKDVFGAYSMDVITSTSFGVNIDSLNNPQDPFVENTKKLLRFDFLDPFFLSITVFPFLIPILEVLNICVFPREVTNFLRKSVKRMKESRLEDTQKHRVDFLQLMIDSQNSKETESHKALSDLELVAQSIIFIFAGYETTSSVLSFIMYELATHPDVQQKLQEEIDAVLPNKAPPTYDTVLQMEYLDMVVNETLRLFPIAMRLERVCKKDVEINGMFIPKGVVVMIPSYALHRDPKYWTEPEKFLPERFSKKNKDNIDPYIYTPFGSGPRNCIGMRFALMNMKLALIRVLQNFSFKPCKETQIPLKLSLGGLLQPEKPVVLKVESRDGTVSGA

As to `O[C@H](CNC1CCCCC1)Cn1c2ccc(Br)cc2c2cc(Br)ccc21`, the result in the data set on Plasmodium falciparum [1] was Active. Moreover, the “inhibition (INH)” value (on Cytochrome P450 3A4; on Cytochrome P450 2D6; in [2]; at Cytochrome P450 2C8; on Cytochrome P450 1A2; on Cytochrome P450 2C9) was “Active” each time. The “inhibition (INH)” value on Cytochrome P450 2B6 and on Cytochrome P450 2C19 was “Active” in each case.

Take `Clc1ccc2c(c1)c1cc(Cl)ccc1n2CCCN1CCN(CC2CCCCC2)CC1`: the IC50 (usually the concentration that gives 50% inhibition) with Plasmodium falciparum [1] was 707 nM.

Regarding `COC(CN1CCN(Cc2ccccc2)CC1)Cn1c2ccccc2c2ccccc21` (stereo not given), the 50% inhibitory concentration (IC50) with Plasmodium falciparum [1] was 3310 nM.

As for `OC(CN1CCN(Cc2ccccc2)CC1)Cn1c2ccccc2c2ccccc21` (stereo not given), the half-inhibitory concentration (IC50) in the data set on Plasmodium falciparum [1] was 275 nM.

In the data set on Plasmodium falciparum [3], `CC12CCC(CN(CC(O)Cn3c4ccc(Cl)cc4c4cc(Cl)ccc43)C1)C2(C)C` (stereo not given) registered an IC50 of 57 nM.

As to `FC(CN1CCN(CC2CCCCC2)CC1)Cn1c2ccc(Br)cc2c2cc(Br)ccc21` (stereo not given), the IC50 in the data set with Plasmodium falciparum [1] worked out at 106 nM.

Take `OC(CN1CCN(Cc2ccccc2)CC1)Cn1c2ccc(Br)cc2c2cc(Br)ccc21` (stereo not given): the half-inhibitory concentration (IC50) in the data set on Plasmodium falciparum [1] came out at 27 nM.

Compound `C[C@@H]1CC[C@H]2[C@@H](C)C(=O)O[C@@H]3O[C@@]4(C)CC[C@@H]1[C@]32OO4` [ARTEMISININ] came in with an IC50 with Plasmodium falciparum [3] of 5.4 nM.

With `O[C@@H](CNC1CCCCC1)Cn1c2ccc(Br)cc2c2cc(Br)ccc21`, the outcome with Plasmodium falciparum [1] was Active. For the same compound, the “inhibition (INH)” value (on Cytochrome P450 3A4; at Cytochrome P450 2D6; in [2]; at Cytochrome P450 2C8; on Cytochrome P450 1A2; at Cytochrome P450 2C9) was “Active” in each case. The “inhibition (INH)” value on Cytochrome P450 2B6 and at Cytochrome P450 2C19 was “Active” throughout.

With `OC(CN1CCN(Cc2ccccc2)CC1)Cn1c2ccccc2c2cc(Cl)ccc21` (stereo not given), in the data set with Plasmodium falciparum [1], the concentration for half-maximal inhibition (IC50) amounted to 165 nM.

For `O=C(CN1CCN(CC2CCCCC2)CC1)Cn1c2ccc(Cl)cc2c2cc(Cl)ccc21`, in the data set on Plasmodium falciparum [1], the IC50 was 448 nM.

With `OC(CN1CCN(CC2CCCCC2)CC1)Cn1c2ccc(Cl)cc2c2cc(Cl)ccc21` (stereo not given), in the data set with Plasmodium falciparum [1], the IC50 was determined as 16 nM. In addition, the Activity in the data set on Plasmodium berghei [4] is 99.93%; in the data set with Plasmodium berghei [11], “Dose dependent effect”. The outcome with Plasmodium berghei [5], with Plasmodium falciparum [6], with Plasmodium falciparum [8], with Plasmodium falciparum [9], in the data set on Plasmodium falciparum [10] and in the data set on Plasmodium falciparum [12] was Active. Besides, the result in the data set on Plasmodium falciparum [13] and in the data set with Plasmodium falciparum [18] was Active. In addition, the half-life in data set [7] is 8 h. Besides, in the data set with Plasmodium berghei [11], the ED50 (usually the dose that gives a 50% effect, or the effect in half of the subjects) came out at 34.5 mg/kg/day. In [14], the AUC (usually concentration integrated over time) is 1580 ng·h/mL. The Cmax – broadly, the maximum level reached in the sampled fluid or tissue – in data set [15] turned out to be 135 ng/mL. In addition, the bioavailability (as a rule, dose-corrected exposure relative to a reference, in per cent) in data set [16] was 50%. Moreover, the Vd in data set [17] came to 15 L/kg.

`O=C1CN(Cc2ccccc2)CCN1CC(O)Cn1c2ccc(Cl)cc2c2cc(Cl)ccc21` (stereo not given): in the data set on Plasmodium falciparum [1], the IC50 came to 344 nM.
